These results are taken from ChEMBL document CHEMBL2010655, “Chemical constituents from the aerial parts of Aster koraiensis with protein glycation and aldose reductase inhibitory activities” (J Nat Prod, 2012).

As usually defined, the IC50 is the midpoint of a concentration-inhibition curve.

For series [1], the target named is Aldo-keto reductase family 1 member B1 (Rattus norvegicus, UniProt P07943). Kind of series: Inhibition of Sprague-Dawley rat lens aldose reductase.
Series [2] is described as follows: Inhibition of advanced glycation end-products formation after 14 days by spectrofluorimetry. It counts as physicochemical. An outline of the steps:
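Glycation end-product formation measured by an established literature method. Fluorescent reaction products read spectrofluorometrically after a 14-day incubation. Aminoguanidine served as the positive control. Triplicate experiments, reported as mean ± SD. IC50 calculated from the dose–inhibition curve.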

Consider `C/C=C/C#CC#CCCCO[C@@H]1O[C@H](CO)[C@@H](O)[C@H](O)[C@H]1O`, for which the IC50 was greater than 30 µM in series [1] and greater than 50 µM in series [2]. In the same order, the values of `O=c1c(O[C@@H]2O[C@H](CO)[C@@H](O)[C@H](O)[C@H]2O)c(-c2ccc(O)c(O)c2)oc2cc(O)cc(O)c12` [ISOQUERCETIN] are 4.4 µM and 9.2 µM. Consider `CC1=CC[C@@H](O)[C@]2(C)[C@@H](OC(=O)/C=C/c3ccc(O)cc3)C[C@@H](C(C)C)[C@@H](O[C@@H]3O[C@H](CO)[C@@H](O)[C@H](O)[C@H]3O)[C@@H]12`, for which the IC50 is greater than 30 µM in series [1] and greater than 50 µM in series [2]. For `C/C=C/C#CC#C[C@H](O)CCO` [GYMNASTERKOREAYNE A] the same measures were greater than 30 µM and greater than 50 µM. For `O=C(/C=C/c1ccc(O)c(O)c1)O[C@H]1[C@H](O)C[C@](O)(C(=O)O)C[C@H]1OC(=O)/C=C/c1ccc(O)c(O)c1` the same measures were 2.3 µM and 6.4 µM. In turn, `CC(/C=C1\SC(=S)N(CC(=O)O)C1=O)=C\c1ccccc1` came in with an IC50 in series [2] greater than 50 µM. As for `O=c1c(O[C@@H]2OC[C@H](O)[C@H](O)[C@H]2O)c(-c2ccc(O)c(O)c2)oc2cc(O)cc(O)c12` [GUAJAVERIN], the results for the IC50 in series [1] and in series [2] were 0.32 µM and 9 µM, respectively. In the same order, the values of `CC[C@H](CC[C@@H](C)[C@H]1CC[C@H]2[C@@H]3CC=C4C[C@@H](O[C@@H]5O[C@H](CO)[C@@H](O)[C@H](O)[C@H]5O)CC[C@]4(C)[C@H]3CC[C@]12C)C(C)C` [SITOGLUSIDE] are greater than 30 µM and greater than 50 µM. For `C=CCCCCC/C=C/[C@H](O)C#CC#C[C@@H](O)[C@H](C)O` [GYMNASTERKOREAYNE E] the same measures were greater than 30 µM and greater than 50 µM. For `C[C@@H]1O[C@@H](OC[C@H]2O[C@@H](Oc3c(-c4ccc(O)cc4)oc4cc(O)cc(O)c4c3=O)[C@H](O)[C@@H](O)[C@@H]2O)[C@H](O)[C@H](O)[C@H]1O` [NICOTIFLOROSIDE] the same measures were 11.3 µM and greater than 50 µM.

On to `C=CCc1ccc(O[C@@H]2O[C@H](CO)[C@@H](O)[C@H](O)[C@H]2O)c(OC)c1` [CITRUSIN C], for which the IC50 was greater than 30 µM in series [1] and greater than 50 µM in series [2].

Regarding `COc1cc(-c2oc3cc(O)cc(O)c3c(=O)c2O[C@@H]2O[C@H](CO)[C@@H](O)[C@H](O)[C@H]2O)ccc1O` (stereo in doubt; 7), the IC50 is 9.3 µM in series [1] and 44.4 µM in series [2].

Take `O=C(/C=C/c1ccc(O)c(O)c1)O[C@@H]1C[C@](O)(C(=O)O)C[C@@H](OC(=O)/C=C/c2ccc(O)c(O)c2)[C@H]1O`: the IC50 in series [2] worked out at 6.6 µM. Take `C=C(CO[C@@H]1O[C@H](CO)[C@@H](O)[C@H](O)[C@H]1O)[C@H]1Oc2cc(C(C)=O)c(O)cc2[C@@H]1OC`: the IC50 in series [1] is greater than 30 µM; in series [2] it was greater than 50 µM. For `CC1=CC[C@H](O)[C@]2(C)[C@H]1[C@@H](O[C@@H]1O[C@H](CO)[C@@H](O)[C@H](O)[C@H]1O)[C@H](C(C)(C)O)C[C@H]2OC(=O)/C=C/c1ccc(O)cc1` the same measures were greater than 30 µM and greater than 50 µM.

Regarding `CC[C@H](/C=C/[C@@H](C)[C@H]1CC[C@H]2C3=CC[C@H]4C[C@@H](O)CC[C@]4(C)[C@H]3CC[C@]12C)C(C)C`, the results for the IC50 in series [1] and in series [2] were greater than 30 µM and greater than 50 µM, respectively. `COc1cc(-c2oc3cc(O)cc(O)c3c(=O)c2O[C@@H]2O[C@H](CO[C@@H]3O[C@@H](C)[C@H](O)[C@@H](O)[C@H]3O)[C@@H](O)[C@H](O)[C@H]2O)ccc1O` [NARCISSIN]: the IC50 in series [1] is 12.1 µM; in series [2], greater than 50 µM. As to `N=C(N)NN` [PIMAGEDINE], the IC50 was greater than 30 µM in series [1] and 966 µM in series [2].

In the case of `O=C(/C=C/c1ccc(O)c(O)c1)O[C@@H]1C[C@](O)(C(=O)O)C[C@@H](O)[C@H]1O` [CHLOROGENIC ACID], the IC50 is 0.95 µM in series [1] and greater than 50 µM in series [2].
